According to ChEMBL document CHEMBL1157307, “Bioassay for the identification of natural product-based activators of peroxisome proliferator-activated receptor-gamma (PPARgamma): the marine sponge metabolite psammaplin A activates PPARgamma and induces apoptosis in human breast tumor cells” (J Nat Prod, 2006):
One block for each compound: values may come before it. Activity calls are given as the source filed them. No cut-off for these calls is given here.

What was measured:
MCF7 [1] = assay: Induction of apoptosis in human MCF7 cells assessed as chromosome fragmentation at 30 uM by fluorescent microscopy; type: functional, cell-based; conditions: TDE = time-dependent effect
[2] = biological target: T1, Peroxisome proliferator-activated receptor gamma (Homo sapiens) (UniProt P37231); assay: Activation of GAL4 fused human PPARgamma ligand binding domain transfected in african green monkey CV1 cells at 10 uM by CAT reporter assay; type: cell-based; conditions: CV-1
T1 sequence (whole entry): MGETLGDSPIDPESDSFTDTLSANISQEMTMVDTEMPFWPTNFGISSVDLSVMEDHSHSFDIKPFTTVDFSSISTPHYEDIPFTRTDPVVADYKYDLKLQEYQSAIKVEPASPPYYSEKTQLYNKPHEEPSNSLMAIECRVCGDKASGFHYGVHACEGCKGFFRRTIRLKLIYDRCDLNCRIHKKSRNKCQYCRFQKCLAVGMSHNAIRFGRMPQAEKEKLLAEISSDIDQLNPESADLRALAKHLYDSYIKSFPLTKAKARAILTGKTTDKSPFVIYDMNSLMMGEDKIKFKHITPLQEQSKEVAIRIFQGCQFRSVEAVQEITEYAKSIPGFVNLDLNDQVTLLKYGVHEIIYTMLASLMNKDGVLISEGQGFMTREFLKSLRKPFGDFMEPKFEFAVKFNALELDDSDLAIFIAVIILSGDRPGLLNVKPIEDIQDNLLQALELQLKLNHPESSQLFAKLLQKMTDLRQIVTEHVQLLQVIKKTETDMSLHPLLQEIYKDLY

[3] = biological target: T1, Peroxisome proliferator-activated receptor gamma (Homo sapiens); assay: Activation of PPARgamma transfected in human MCF7 cells at 100 to 300 uM after 48 hrs by luciferase reporter gene assay; type: cell-based
Outline: (§1)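 MCF-7 or MDA-MB-231 cells grown in DMEM/F12 with 10% FCS at 37 °C, 5% CO2. Electroporated with pPPRE-aP2-tk-luc reporter (50 µg/mL) plus rat PPARγ construct pCMV-rPPARγ (10 µg/mL). Seeded 20,000 cells/well and left 20 h. Compound added in serum-free medium for 24 or 48 h. Cells lysed and luciferase read. Runs done in triplicate or quadruplicate.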

[4] = biological target: T1, Peroxisome proliferator-activated receptor gamma (Homo sapiens); assay: Activation of PPARgamma transfected in human MDA-MB-231 cells at 100 to 300 uM after 48 hrs by luciferase reporter gene assay; type: cell-based; outline: as §1
MCF7 [5] = assay: Antiproliferative activity against human MCF7 cells at 10 uM after 48 hrs by neutral red method; type: functional
Outline: (§2)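 MCF-7 cells plated as for the reporter assay (20,000/well, 20 h), then exposed 48 h to compound added in serum-free DMEM/F12. Viability read by neutral red uptake as absorbance at 540 nm, corrected at 630 nm. Triplicate, mean ± SD.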

MCF7 [6] = assay: Induction of apoptosis in human MCF7 cells assessed as chromosome fragmentation at 10 uM after 8 hrs by fluorescent microscopy; type: functional, cell-based
Outline: (§3)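 MCF-7 cells seeded at 80,000/well on coverslips and grown 16 h. Compound added (10 µM final) in an equal volume of serum-free medium; 30 nM taxol as control. After 4, 8 or 16 h, cells fixed in MeOH, washed in PBS and mounted in DAPI. Fragmented nuclei scored by fluorescence at 400×.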

MCF7 [7] = assay: Induction of apoptosis in human MCF7 cells assessed as chromosome fragmentation at 10 uM after 16 hrs by fluorescent microscopy; type: functional, cell-based; outline: as §3
MCF7 [8] = assay: Antiproliferative activity against human MCF7 cells by neutral red method; type: functional, cell-based; outline: as §2
MCF7 [9] = assay: Antiproliferative activity against human MCF7 cells at 30 uM after 8 hrs by neutral red method; type: functional
Outline: (§4)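 Short exposure: MCF-7 cells treated at 3, 10 or 30 µM for 1, 2, 4 or 8 h. Then washed twice with serum-free medium and grown 96 h in medium with 10% FCS, compound-free. Neutral red absorbance at 540 nm, corrected at 630 nm. Triplicate.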

[10] = Inhibition of HDAC by cell-free enzyme assay
[11] = biological target: T1, Peroxisome proliferator-activated receptor gamma (Homo sapiens); assay: Activation of PPARgamma transfected in human MCF7 cells at 10 uM after 48 hrs by luciferase reporter gene assay; type: cell-based; outline: as §1
T47D [12] = assay: Induction of apoptosis in human T47D cells assessed as chromosome fragmentation at 10 uM after 16 hrs by fluorescent microscopy
MCF7 [13] = assay: Antiproliferative activity against human MCF7 cells at 10 uM up to 8 hrs by neutral red method; type: functional, cell-based; outline: as §4
[14] = biological target: T2, Peroxisome proliferator-activated receptor gamma (Homo sapiens, UniProt P37231); assay: Activation of PPARgamma transfected in human MCF7 cells by luciferase reporter gene assay; type: cell-based
T2 sequence (P37231 whole entry): T1 sequence (whole entry)

NCI-H1299 = assay: Activation of p21 promoter in human H1299 cells by reporter assay; type: functional, cell-based
[15] = biological target: T1, Peroxisome proliferator-activated receptor gamma (Homo sapiens); assay: Activation of PPARgamma transfected in human MCF7 cells at 10 uM by luciferase reporter gene assay; type: cell-based; outline: as §1
T47D [16] = assay: Induction of apoptosis in human T47D cells assessed as chromosome fragmentation at 10 uM after 8 hrs by fluorescent microscopy

SMILES: CC(=O)O[C@H]1C(=O)[C@@]2(C)[C@H]([C@H](OC(=O)c3ccccc3)[C@]3(O)C[C@H](OC(=O)[C@H](O)[C@@H](NC(=O)c4ccccc4)c4ccccc4)C(C)=C1C3(C)C)[C@]1(OC(C)=O)CO[C@@H]1C[C@@H]2O
Activity (MCF7 [1]): tde

Activity [2]: Active
SMILES: CC1(COc2ccc(CC3SC(=O)NC3=O)cc2)CCCCC1 (configuration not stated)

Activity [3]: inactive
Activity [4]: inactive
SMILES: COc1ccc2c(c1)c(CC(=O)O)c(C)n2C(=O)c1ccc(Cl)cc1

IC50 (MCF7 [8]): 5 µM
IC50 [10]: 0.0042 µM
Activity [11]: Active
EC50 [14]: 5.7 µM
Activity [15]: Active
SMILES: O=C(NCCSSCCNC(=O)/C(Cc1ccc(O)c(Br)c1)=N/O)/C(Cc1ccc(O)c(Br)c1)=N/O [PSAMMAPLIN A]
Activity (MCF7 [5]): 62%
Activity (MCF7 [6]): Active
Activity (MCF7 [7]): Active
Activity (MCF7 [9]): 36%
Activity (T47D [12]): Active
Activity (MCF7 [13]): inactive
AC50 (NCI-H1299): 7.5 µM
Activity (T47D [16]): Active
